Screening results as filed in PubChem.
Shown are actives, neighbours in structure and some others; about 1.1% of the full set was active somewhere.
SR-BI HDL uptake: mouse SR-BI HDL lipid transfer inhibition | ldlA[mSR-BI] CHO cells, DiI-HDL uptake fluorescence, 3 h | inhibition, % at 12.5 µM | 0.96% of 320,000 active | AID 488896;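 active means mean replicate inhibition of at least 70% and a set share of replicates each scoring 70 or more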;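 further: 0% = median of neutral control wells and 100% = median of positive control wells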
GSK3beta inhib: human GSK3beta kinase inhibition. GST-GSK3beta kinase, ADP-Glo luminescence, 60 min; stronger effect = lower value. activity score (negative = inhibition), % at 10 µM. 0.038% of 300,000 active. AID 2097;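 active means more than half of replicate wells score below -50%, meaning over 50% inhibition versus plate controls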;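 further: 0% = median DMSO wells and -100% = median GW8510 positive control wells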
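Assay system: GST-tagged human GSK3beta kinase, cell-free; Input: 1.6 ng GSK3beta; Medium: Tris/MgCl2 kinase buffer; Timing: 60 min enzyme reaction, room temperature; Signal: ADP-Glo luminescence quantifying ADP generated by kinase; Evaluation: score relative to plate controls; Benchmarks: DMSO neutral wells and GW8510 at 20 µM as positive.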
SR-BI DiI-HDL act: activators of SR-BI mediated HDL lipid uptake; 0.096% of 320,000 active; activation, % at 12.5 µM; CHO ldlA[mSR-BI] cells, DiI-HDL uptake fluorescence, 3 h; 100 = double the neutral-control signal; AID 504775;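 active means mean replicate activation of at least 60% and every replicate at or above 60%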;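 further: 0% = median plate neutral-control signal and 100% = twice that signal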
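System: CHO ldlA[mSR-BI] cells / Medium: HEPES-buffered (25 mM, pH 7.4) F12 plus 0.5% BSA / Probe or stimulus: labelled HDL, 10 µg/mL / Doses: single compound concentration, delivered by pin transfer / Schedule: 3 h, 37 °C / Measured by: DiI fluorescence, bottom read / Measure: cell-associated DiI fluorescence as measure of HDL uptake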
GSK3A inh: blocks human GSK-3 alpha kinase; P49840; ADP-Glo luminescence, 60 min; inhibition, % at 10 µM; 0.1% of 320,000 active; AID 2650;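 active means more than half of replicates show inhibition above 20%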;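 further: GST-tagged GSK-3 alpha with peptide substrate and 25 µM ATP; 0% = DMSO neutral wells and 100% = GW8510 positive control wells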
CDK5 inh: CDK5/p35 (human) kinase inhibition | Q00535+Q15078 | Recombinant CDK5/p35, ADP-Glo luminescence, 60 min | inhibition, % at 10 µM | 0.01% of 330,000 active | AID 488839;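 active means highest replicate inhibition of at least 50% and at least 75% of replicates reaching 50%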;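 further: plate controls were DMSO neutral control for no effect and GW8510 at 10 µM for full effect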
Target sequence (Q00535 whole entry, looked up): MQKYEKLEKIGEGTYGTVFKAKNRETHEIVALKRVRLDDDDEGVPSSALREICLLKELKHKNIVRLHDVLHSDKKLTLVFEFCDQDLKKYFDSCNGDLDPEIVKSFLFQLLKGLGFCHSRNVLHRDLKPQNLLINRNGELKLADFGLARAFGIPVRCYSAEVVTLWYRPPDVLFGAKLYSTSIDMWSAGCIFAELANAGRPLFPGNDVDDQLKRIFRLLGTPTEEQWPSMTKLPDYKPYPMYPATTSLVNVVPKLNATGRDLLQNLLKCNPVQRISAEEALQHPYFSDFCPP
Target sequence (Q15078 whole entry, looked up): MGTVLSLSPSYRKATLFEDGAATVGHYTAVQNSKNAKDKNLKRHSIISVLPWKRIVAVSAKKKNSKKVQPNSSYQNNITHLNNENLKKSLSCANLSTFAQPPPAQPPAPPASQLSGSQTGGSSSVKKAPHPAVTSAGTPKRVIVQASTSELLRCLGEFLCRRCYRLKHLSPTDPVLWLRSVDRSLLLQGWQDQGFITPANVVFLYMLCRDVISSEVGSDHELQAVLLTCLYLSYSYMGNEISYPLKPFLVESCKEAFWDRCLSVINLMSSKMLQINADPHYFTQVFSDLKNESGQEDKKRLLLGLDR
Starred values were filed as active, the others as inactive.

`Cc1ccc(Nc2nc(N)c(C#N)c(CC#N)c2C#N)cc1` gave SR-BI HDL uptake 17.9, GSK3beta inhib -5.3, SR-BI DiI-HDL act -17.9, GSK3A inh 10.8 and CDK5 inh 1.1.
`Cc1cc(OCC(=O)Nc2ccc(N3CCCC3)cc2)cc(C)c1Cl` gave SR-BI HDL uptake 87.4*, GSK3beta inhib -0.3, SR-BI DiI-HDL act -87.4, GSK3A inh -1.3 and CDK5 inh -0.1.
Screening Nc1nc(NCCCN2CCOCC2)nc(Nc2ccc(Cl)cc2)c1[N+](=O)[O-] returned GSK3beta inhib -26.7 and GSK3A inh 56.7*.
CCn1c(=O)c2cc(C(=O)NCc3cccs3)sc2c2ccccc21 was read as SR-BI HDL uptake 70.9*, SR-BI DiI-HDL act -70.9, GSK3A inh 0.6 and CDK5 inh -0.4.
`Cc1cnc(NC(=O)C2CC(=O)N(c3ccc4c(c3)OCCO4)C2)s1` (configuration not stated) gave SR-BI HDL uptake -10.1, SR-BI DiI-HDL act 10.1, GSK3A inh 50.1* and CDK5 inh 3.2.
CC1Cc2cc(S(=O)(=O)N3CCC(C(=O)N(C)Cc4ccco4)CC3)ccc2N1C(=O)C1CCC1 (configuration not stated) was read as SR-BI HDL uptake -11.4, GSK3beta inhib 0.3, SR-BI DiI-HDL act 11.4, GSK3A inh 0.7 and CDK5 inh 0.8.
Screening Cc1c(C(=O)c2ccc(N(C)C)cc2)c2ccccn2c1CCC#N returned SR-BI HDL uptake 72.9*, GSK3beta inhib -3.6, SR-BI DiI-HDL act -72.9, GSK3A inh -0.7 and CDK5 inh -0.6.
For CC(C)CCNC(=O)NC(=O)COC(=O)/C=C/c1cc(Br)ccc1F the results were SR-BI HDL uptake -9.8, GSK3beta inhib -0.4, SR-BI DiI-HDL act 9.8, GSK3A inh -4.0 and CDK5 inh -2.5.
For O=C(NNC1=C(C(=O)C(F)(F)F)CCC1)c1cccc(Cl)c1 the results were SR-BI HDL uptake 80.2*, GSK3beta inhib 4.2, SR-BI DiI-HDL act -80.2, GSK3A inh -2.2 and CDK5 inh -0.7.
For CCOc1ccc(-c2nnc(-c3ccco3)o2)cc1OCC the results were SR-BI HDL uptake 21.8, GSK3beta inhib 1.1, SR-BI DiI-HDL act -21.8, GSK3A inh -1.4 and CDK5 inh -0.9.
Cc1occc1C(=O)N/N=C/c1c(O)ccc2ccccc12 was read as SR-BI HDL uptake 114.0*, GSK3beta inhib 3.3, SR-BI DiI-HDL act -114.0, GSK3A inh -0.5 and CDK5 inh -0.6.
Screening CC(=O)Nc1cccc(/C(C)=N/NC(N)=S)c1 returned SR-BI HDL uptake 81.5*, GSK3beta inhib 3.6, SR-BI DiI-HDL act -81.5, GSK3A inh -3.7 and CDK5 inh -0.3.
`O=c1oc2c(-c3ccc([N+](=O)[O-])cc3)cc(O)cc2s1` gave SR-BI HDL uptake 77.2*, GSK3beta inhib -0.8, SR-BI DiI-HDL act -77.2, GSK3A inh 5.1 and CDK5 inh -11.4.
`COc1ccc(-c2nc(-c3ccccc3OC)no2)cc1OC` gave SR-BI HDL uptake 64.8, GSK3beta inhib -3.1, SR-BI DiI-HDL act -64.8, GSK3A inh -0.2 and CDK5 inh -5.1.
For CCOc1ccccc1NC(=O)C(=O)N/N=C/c1cc(Br)ccc1O the results were SR-BI HDL uptake 125.8*, GSK3beta inhib 2.3, SR-BI DiI-HDL act -125.8, GSK3A inh -2.7 and CDK5 inh -1.1.
Screening CC(=O)C[C@@H](O)CC(=O)[C@@H]1OC(=O)[C@@H](C)CCCCc2ccccc21 returned SR-BI HDL uptake 5.2, SR-BI DiI-HDL act -5.2 and CDK5 inh 0.0.
Screening Cc1ccc(S(=O)(=O)NC2CC(C)(C)N(O)C(C)(C)C2)cc1 returned SR-BI HDL uptake -20.6, SR-BI DiI-HDL act 20.6, GSK3A inh -2.1 and CDK5 inh -4.3.
For CCCCNC(=O)c1cc2c(=O)n(CC)c3ccccc3c2s1 the results were SR-BI HDL uptake 72.6*, GSK3beta inhib -0.5, SR-BI DiI-HDL act -72.6, GSK3A inh -1.3 and CDK5 inh 0.4.
`CCOC(=O)c1csc(NC(=O)c2cc(OC)c(OC)c(OC)c2)n1` gave SR-BI HDL uptake 77.2*, GSK3beta inhib -3.1, SR-BI DiI-HDL act -77.2, GSK3A inh -4.2 and CDK5 inh 0.1.
For Cc1ccc(-c2nnc(N3CCN(C(=O)COc4cccc(C)c4)CC3)c3ccccc23)cc1 the results were SR-BI HDL uptake 63.9, GSK3beta inhib 0.6, SR-BI DiI-HDL act -63.9, GSK3A inh 0.7 and CDK5 inh -0.3.
Screening Cc1ccc(NC(=S)N=Nc2c(O)n(C)c3ccc(S(=O)(=O)N4CCOCC4)cc23)cc1 returned SR-BI HDL uptake 47.1, GSK3beta inhib 0.4, SR-BI DiI-HDL act -47.1 and CDK5 inh -11.0.
O=C(CCCC(=O)NN=Cc1ccc(Cl)cc1Cl)NN=Cc1ccc(Cl)cc1Cl was read as SR-BI HDL uptake 96.1*, SR-BI DiI-HDL act -96.1 and CDK5 inh -4.9.
`O=C(/C=C1\NC2(CCCC2)Cc2ccccc21)C(=O)N/N=C/c1ccccc1O` gave SR-BI HDL uptake 114.1*, GSK3beta inhib -2.7, SR-BI DiI-HDL act -114.1, GSK3A inh 7.3 and CDK5 inh -8.5.
`COc1ccc(NC(=O)NCc2cccn2C)c(OC)c1` gave SR-BI HDL uptake 85.2*, GSK3beta inhib 1.2, SR-BI DiI-HDL act -85.1, GSK3A inh 1.3 and CDK5 inh 0.1.
O=C(Cc1ccccc1)Nc1ncnc2c1C(c1ccccc1)c1c(ccc3ccccc13)O2 (configuration not stated) was read as SR-BI HDL uptake 9.6, SR-BI DiI-HDL act -10.3, GSK3A inh -2.2 and CDK5 inh 0.2.
COc1ccc(OC(=O)c2cnc3n(c2=O)CCS3)cc1 was read as SR-BI HDL uptake -16.7, GSK3beta inhib 3.3, SR-BI DiI-HDL act 16.7, GSK3A inh 5.3 and CDK5 inh -0.2.
COc1ccc(-n2nc3c(c2NC(=O)c2ccc(S(=O)(=O)N4CCOCC4)cc2)CS(=O)C3)cc1 (configuration not stated) was read as SR-BI HDL uptake -68.3, GSK3beta inhib 0.7, SR-BI DiI-HDL act 68.3*, GSK3A inh -0.6 and CDK5 inh -0.9.
`CCN(CC)CCNC(=O)c1cc2c(-c3ccc(Cl)cc3)nn(C)c2s1` gave SR-BI HDL uptake 68.9, GSK3beta inhib -7.3, SR-BI DiI-HDL act -68.9 and CDK5 inh 5.8.
Screening COc1ccc(-n2nc(C(=O)NCC(=O)Nc3cc(Cl)c(OC)cc3OC)c3ccccc3c2=O)cc1 returned SR-BI HDL uptake 84.3*, GSK3beta inhib 1.1, SR-BI DiI-HDL act -84.3, GSK3A inh -0.4 and CDK5 inh -3.1.
Screening Fc1ccc(CSc2nnc(-c3ccncc3)o2)cc1 returned SR-BI HDL uptake 0.0, GSK3beta inhib -53.8*, SR-BI DiI-HDL act 0.0, GSK3A inh 12.9 and CDK5 inh 0.1.
`NS(=O)(=O)c1ccc(CCNC(=O)CCc2nc3sc4c(c3c(=O)[nH]2)CCCC4)cc1` gave SR-BI HDL uptake -8.8, GSK3beta inhib 0.8, SR-BI DiI-HDL act 8.8, GSK3A inh 0.6 and CDK5 inh 0.7.
Cc1occc1C(=O)N/N=C/C1=C(N2CCOCC2)C(=C\c2ccc(Cl)cc2)/CC1 was read as GSK3beta inhib 0.1, GSK3A inh 4.1 and CDK5 inh 2.3.
